# High-throughput results: PubChem BioAssay, several laboratories
# Compounds with a hit are over-represented: about 3.5% of the library has one in this group of screens.
# APP 5'UTR act = activates APP 5'UTR luciferase reporter | SH-SY5Y APP 5'UTR luciferase reporter, luminescence; zero percent = DMSO vehicle wells | activation, % at 2 µM | 1% of 190,000 active | AID 1276;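 active = activation above a set limit, based on mean plus 3 SD of controls, cut at about 140% in these data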
# Pf gametocyte = inhibitors of late stage P. falciparum gametocyte viability; P. falciparum stage V gametocytes, ATP luminescence, 24 h; inhibition, % at 10.9 µM; 0.065% of 150,000 active;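 active = inhibition above the mean plus 3 SD of compounds within the control limits, set per campaign, cut at about 38% in these data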;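 also: 0% = DMSO wells and 100% = medium only without gametocytes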
# FLuc inh counter = Photinus pyralis luciferase inhibition counter-screen; P08659; ATPLite firefly luciferase biochemical luminescence, 10 min; inhibition, % at 10 µM; 1.5% of 200,000 active; AID 1006;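 active = inhibition above about 50% when tested at 10 µM, limit read from the data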
# Target sequence (P08659 whole entry, looked up): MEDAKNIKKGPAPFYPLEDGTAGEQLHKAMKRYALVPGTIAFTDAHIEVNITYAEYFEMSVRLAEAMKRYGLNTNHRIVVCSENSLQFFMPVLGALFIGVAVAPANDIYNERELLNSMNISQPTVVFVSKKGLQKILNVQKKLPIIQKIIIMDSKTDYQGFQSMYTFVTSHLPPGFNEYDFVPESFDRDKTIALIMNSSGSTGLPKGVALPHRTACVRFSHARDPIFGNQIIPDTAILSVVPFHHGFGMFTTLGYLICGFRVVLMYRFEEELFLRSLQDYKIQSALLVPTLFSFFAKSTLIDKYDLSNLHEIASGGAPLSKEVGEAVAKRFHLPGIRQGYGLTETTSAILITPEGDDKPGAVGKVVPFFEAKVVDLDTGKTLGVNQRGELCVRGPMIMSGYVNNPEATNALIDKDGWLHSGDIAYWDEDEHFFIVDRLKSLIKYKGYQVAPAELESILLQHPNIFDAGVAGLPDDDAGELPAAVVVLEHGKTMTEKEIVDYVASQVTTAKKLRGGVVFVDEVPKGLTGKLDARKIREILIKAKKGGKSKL
# NF-kB neuron act = raises NF-kB expression in human neuronal cells; NF-kB reporter expression; active compounds read high; fold change at 12.5 µM; 1.6% of 190,000 active; in the data active = fold change above about 3.3
# FLuc act counter = firefly luciferase counter-screen for stimulation assays. P08659. ATPlite luciferase biochemical, luminescence, 10 min; 0 = ATP-free wells, 1 = DMSO control. activation factor at 10 µM. 200,000 tested, under 10 active. AID 1027;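 active = luciferase activation factor, scaled between plate controls, of at least 2 with compound at 10 µM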
#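 test system = cell-free luciferase reagent | medium = PBS as buffer for the ATP substrate | dosing = test compounds dosed from 2 mM stocks in 100% DMSO | incubation = 10 min at ambient temperature | detection = luminescence measurement of luciferase light output | benchmarks = low control with PBS replacing ATP, high control enzyme plus ATP without compound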
# STAT1 activator = increases IFN-gamma driven STAT1 reporter signal; NIH 3T3 STAT1-luciferase reporter, luminescence; 100% = IFN-gamma alone, no compound; activation (% of control), % at 5.5 µM; 2.6% of 200,000 active;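 active = activation above the screen-wide mean activation plus 3 SD, cut at about 130% in these data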;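 also: raw ratio to IFN-gamma control signal so 100% means no change and 0% no light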
# The depositor's hits bear a star; x = no result shown.
SMILES,APP 5'UTR act,Pf gametocyte,FLuc inh counter,NF-kB neuron act,FLuc act counter,STAT1 activator
O=C(NCCN1C(=O)C2C3C=CC(C3)C2C1=O)Nc1cccnc1 (centres undefined),-3.2,x,-4.9,0.97,1,99.4
O=C(COC(=O)CNS(=O)(=O)c1ccc2ccccc2c1)Nc1ccccc1Sc1ccccc1,9.8,x,-2.4,0.98,1,98.5
O=C(/C=C/Nc1ccccc1)c1ccccc1,172.1*,x,91.9*,9.06*,0.1,69.5
O=C(N/N=C/c1cccc(F)c1)c1csc2c1CCCC2,123.3,6.2,30.8,5.47*,0.7,142.5*
Cc1ccc(NC(=O)c2ccccc2F)nc1,54.2,-5.8,52.2*,2.23,0.5,128.2
c1cncc(-c2nc3cc(Cc4ccc5oc(-c6cccnc6)nc5c4)ccc3o2)c1,x,x,-4.7,x,1,x
Cc1ccc2nc(SCc3cn4cccnc4n3)[nH]c2c1,11.0,-5.0,-1.8,1.41,1,101.6
Cc1cccc2nc(CSc3ccc(Cl)cc3)cn12,101.9,-12.5,31.3,x,0.7,131.5*
C=CCN1C(=O)CSC1=Nc1ccc(O)cc1,1.1,x,-6.9,3.38*,1.1,96.5
COc1cc(Cl)cc(/C=C/c2ccc3ccccc3n2)c1OC(C)=O,154.6*,-5.3,0.8,1.06,1,95.1
O=C(Nc1ccc(NC(=O)C2CCCCC2)cn1)c1ccco1,112.3,19.7,86.1*,4.62*,0.1,140.3*
O=C(N/N=C/c1ccsc1)c1ccccn1,36.0,24.2,52.2*,2.19,0.5,127.5
COc1ccc(NC(=S)Nc2ccc(N)c([N+](=O)[O-])c2)cc1,-31.7,-9.0,-6.8,3.32*,1.1,113.7
COc1ccc(C(=O)c2ccc(Cl)c([N+](=O)[O-])c2)cc1,-95.0,-0.4,-4.1,3.65*,1,96.2
CCOC(=O)[C@H]1[C@H]2COc3ccc(OC)cc3[C@@H]2N2C(=O)CN(CC3CCCO3)C(=O)[C@@]12C (some centres undefined),x,-2.2,x,x,x,x
NS(=O)(=O)c1ccc(N2CCCC2=O)c([N+](=O)[O-])c1,13.4,38.2*,0.2,1.08,1,101.2
O=C(C[C@@H]1C/C=C\CCCC(=O)OC[C@@H]2CCCN2C1=O)N[C@@H](CO)Cc1ccccc1,x,6.0,x,x,x,x
O=C(NCCO)c1ccc(CSc2nc3ccccc3[nH]2)cc1,18.8,x,10.0,1.08,0.9,104.8
CCc1nnc(NC(=O)c2ccc(OC)cc2OC)s1,110.6,x,53.7*,2.21,0.5,143.1*
Cc1ccccc1OCC(=O)Nc1nnc(-c2ccco2)s1,x,-5.8,x,x,x,x
CN1CCN(S(=O)(=O)c2ccc(NC(=O)COc3ccccc3Cl)cc2)CC1,-3.9,3.0,-5.4,0.97,1.1,105.9
CN(C)/C=N/c1nc2ccc3c(c2s1)CCCC3,102.4,-2.1,30.8,x,0.7,139.4*
CC(=O)Nc1ccc(/C=C2\Sc3ccccc3C2=O)cc1,x,3.8,x,x,x,x
COC(=O)c1ccc(C)c(NS(=O)(=O)c2ccc(C)c([N+](=O)[O-])c2)c1,15.0,-2.1,-4.8,1.03,1,92.4
O=C(COC(=O)C(O)c1ccccc1)c1ccc2c(c1)OCCO2 (centres undefined),5.4,x,84.0*,1.14,0.2,127.9
SMILES,APP 5'UTR act,Pf gametocyte,FLuc inh counter,NF-kB neuron act,FLuc act counter,STAT1 activator
O=C(c1cc(-c2ccc3c(c2)OCO3)on1)N1CCOCC1,112.0,-3.2,69.7*,3.12,0.3,112.4
CC(C)Cc1nnc(NC(=O)c2cc3c(s2)CCC3)s1,x,-23.5,x,x,x,x
CCOC(=O)C1(CCCc2ccccc2)CCN(C(=O)Cn2nc(C)nc2C)CC1,x,-3.8,x,x,x,x
CCOC(=O)c1c(NC(=O)CC(C)C)sc(C(C)=O)c1C,-14.2,7.5,-6.2,5.92*,1.1,90.0
COc1cccc(/C=N/Nc2nn3cnnc3c3ccccc23)c1,-7.9,x,70.7*,0.5,0.3,91.0
N/C(=N\OC(=O)COc1ccccc1)c1ccccn1,51.5,22.3,3.5,2.14,1,125.6
COC(=O)c1nn(-c2cccc(C)c2)c2nnc(Cc3ccc(C)cc3)c(=O)n12,-4.1,20.6,-8.9,1.16,1.1,87.2
COc1ccc(C(=O)Nc2nnc(-c3ccco3)s2)cc1,x,x,62.4*,4.82*,0.4,82.5
Brc1ccc(Cn2c(-c3ccc(Br)o3)nc3ccccc32)o1,29.2,-7.0,8.0,1.16,0.9,109.8
O=C(Nc1nc2ccc(S(=O)(=O)N3CCOCC3)cc2s1)c1cccs1,6.4,-6.3,12.5,2,0.9,102.0
CCOCCCNC(=O)c1ccc(OC2CCN(C(C)=O)CC2)c(OC)c1,x,-5.8,x,x,x,x
COCC1CCN(Cc2nc(-c3cccs3)no2)C1 (centres undefined),48.9,-1.9,18.1,x,0.8,134.8*
CCc1ccc(-c2cc(C(=O)Nn3cnnc3)c3ccccc3n2)cc1,59.7,38.5*,98.0*,4.29*,0,41.5
CC1=NN(C(=O)COc2ccccc2)C(O)(c2cccnc2)C1 (centres undefined),18.1,12.4,-7.7,1.66,1.1,102.0
Cc1c(C(=O)NCc2cccnc2)oc2ccc(S(=O)(=O)N3CCCCCC3)cc12,20.8,x,-7.0,0.53,1.1,101.8
CC(=O)Nc1ccc2nc(C3CC3)n(Cc3ccc(Cl)cc3)c(=O)c2c1,106.3,-5.3,-0.5,2.24,1,146.5*
CCc1ccc(-c2nc(-c3ccncc3)no2)cc1,167.8*,3.5,43.2,3.4*,0.6,116.4
O=C(CNC(=O)c1ccccn1)N/N=C/c1ccc2c(c1)OCO2,-4.5,3.5,12.8,1.85,0.9,119.7
CCC(=O)Nc1cccc(NC(=S)NC(=O)c2ccc(Cl)cc2Cl)c1,19.5,x,-1.2,1.26,1,122.4
Cc1ccc(S(=O)(=O)n2ccc(=O)[nH]2)cc1,-0.6,x,-3.5,1.04,1,96.3
COC(=O)c1ccc(-c2nc3cc(Cl)c(N)cc3s2)cc1,141.7*,-8.3,84.8*,1.56,0.2,145.7*
CCC1(CC)N=C(c2ccccc2)C(=S)N1,-15.1,-5.2,-2.8,0.96,1,95.1
Cc1ccc2nc(Cl)c3nnnn3c2c1,-25.6,x,-1.4,0.29,1,78.2
O=C1c2cccnc2Oc2ccc(Cl)cc2N1Cc1ccc(F)cc1,-6.5,14.0,-9.5,0.78,1.1,76.6
Cc1ccn2cc(-c3ccc(NC(=O)c4ccco4)cc3)nc2c1,138.6*,x,55.2*,3.07,0.4,135.4*
Cc1ccc2nc(N/N=C/c3ccco3)cc(C)c2c1,100.9,x,41.0,3.19,0.6,138.4*
C=CCC[C@@H](Cc1ccc(F)cc1)C(=O)OC[C@@H](Cc1ccccc1)NC(=O)[C@@H](CC=C)CC(=O)N[C@@H](CO)Cc1ccccc1,x,-9.2,x,x,x,x
COc1ccccc1-n1cc2ccc([N+](=O)[O-])cc2n1,x,-9.1,x,x,x,x
